Measurements: ChEMBL document CHEMBL3784994, “Systematic comparison of the mono-, dimethyl- and trimethyl 3-hydroxy-4(1H)-pyridones - Attempted optimization of the orally active iron chelator, deferiprone” (Eur J Med Chem, 2016)

Assays:
[1] = Octanol-water partition coefficient, log P of the compound by shake-flask method; format: physicochemical
Procedure, shortened: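 Shake-flask partition between n-octanol and 25 mM MOPS, pH 7.4, at 25°C. Buffered solution and octanol were mixed at different ratios, stirred vigorously for 15 s, and separated by centrifugation. Aqueous UV absorbance was read before and after partition. P = (A0−A1)Vaq/(A1Vo).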

[2] = Binding affinity to iron(3) assessed as pFe3+ values after 10 to 30 mins
Liver microsome [3] = test: Drug metabolism in human liver microsomes assessed as glucuronidation at 10 uM after 24 hrs by mass spectrophotometry in presence of NADPH and UDPGA; format: ADME
Procedure, shortened: (§1)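 Pooled mixed-gender human liver microsomes (1 mg/mL) with 10 µM hydroxypyridinone in 100 mM PBS, with NADPH and UDPGA systems. Incubated at 37°C for 24 h with gentle shaking, in triplicate; the blank omitted microsomes. Stopped with 4% phosphoric acid and internal standard added, then centrifuged. Cation-exchange SPE, then UPLC–tandem MS on C18 to identify metabolites and quantify % metabolized.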

[4] = Binding affinity to iron(3) assessed as pFe3+ values after 5 mins
Procedure, shortened: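 Spectrophotometric titration of ligand with iron(III) in 0.1 M KCl, using a 50 mm path cuvette. KOH was added in 0.1 pH unit steps. After readings were stable (<0.001 pH unit over 3 s), there was a 5 min equilibration, then the spectrum was recorded. Constants were fitted with pHab. pFe3+ was computed at total Fe3+ 1 µM, total ligand 10 µM, pH 7.4.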

Liver microsome [5] = test: Drug metabolism in human liver microsomes assessed as hydroxylation at 10 uM after 24 hrs by mass spectrophotometry in presence of NADPH and UDPGA; format: ADME; procedure, shortened: as §1

| SMILES | logP [1] | Activity [2] | Drug metabolism (Liver microsome [3]) | Activity [4] | Drug metabolism (Liver microsome [5]) |
| --- | --- | --- | --- | --- | --- |
| Cn1cc(O)c(=O)cn1 | -0.85 | 17.2 | – | – | – |
| Cc1cc(=O)c(O)cn1C | -1.19 | – | metabolite_detected | 20.4 | – |
| Cn1ccc(=O)c(O)c1F | -0.85 | – | – | – | – |
| Cc1[nH]cc(C)c(=O)c1O | -0.13 | – | metabolite_detected | 19.2 | – |
| Cc1c(O)c(=O)ccn1C [DEFERIPRONE] | – | 20.6 | metabolite_detected | 20.7 | metabolite_detected |
| COc1cn(C)cc(C)c1=O | -0.85 | – | – | – | – |
| Cc1cn(C)c(C)c(O)c1=O | -0.51 | – | metabolite_detected | 19.7 | – |
| Cn1cc(O)c(=O)c(F)c1 | -0.85 | – | – | – | – |
| COc1c[nH]ccc1=O | -0.85 | – | – | – | – |
| Cc1cn(C)cc(O)c1=O | -0.93 | – | metabolite_detected | 20.5 | – |
| COc1c[nH]cc(C)c1=O | -0.51 | – | – | – | – |
| Cc1cc(=O)c(O)c[nH]1 | -0.73 | – | – | 20.1 | – |
| Cn1ccc(=O)c(O)n1 | -0.85 | 14.8 | – | – | – |
| Cc1nccc(O)c1O | -0.58 | – | metabolite_detected | 20.2 | metabolite_detected |
| Cc1c[nH]cc(O)c1=O | -0.59 | – | metabolite_detected | 20.1 | metabolite_detected |
| COc1c[nH]cc(CN(C)C)c1=O | -0.85 | – | – | – | – |
| Cc1cc(=O)c(F)c[nH]1 | -0.51 | – | – | – | – |
